Here are results for 4 molecules from article PMC11342948 (International Journal of Nanomedicine, 2024).

Data set [1] has as its system MPTP-induced PD model. Nature of the data set: Tyrosine hydroxylase immunohistochemical staining. It is filed as in vivo, C57BL/6J mice. In a few lines:
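In the same MPTP model (30 mg/kg/day i.p., 5 days; daily i.v. test compound), perfused brains were cut into 5 μm coronal sections. These were incubated with rabbit polyclonal anti-TH (1:400, PBS) overnight at 4°C, then HRP secondary (1:200), with DAB detection. Striatal TH fiber immunoreactivity was quantified by image analysis. TH-positive neurons were counted in every sixth section through the substantia nigra.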

Data set [2] relates to MPTP-induced PD model. In words: Dopamine and its metabolites in the striatum. It is filed as in vivo, C57BL/6J mice. Particulars: for dopamine levels: L-Dopa 4.95 mg/kg, ECH 13 mg/kg.
Data set [3] is described as follows: Evans blue BBB integrity test. It is filed as in vivo, mice. The conditions noted are these: Evans blue 50 mg/kg intravenously, 30 minutes.
In another data set the test system is bEnd.3 monolayer. In words: In vitro BBB penetration, transwell model. Particulars: 2 μg/mL.
In data set [4] the test system is MPTP-induced PD model. Nature of the data set: Behavioral assays. The data set is classed as in vivo, C57BL/6J mice. In a few lines: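 Male C57BL/6J mice (8 weeks, 22–25 g), 12 per cohort, given MPTP 30 mg/kg/day i.p. in 0.9% saline for 5 days, with daily i.v. test compound (13 mg/kg, free or liposomal), L-Dopa 4.95 mg/kg or saline. On day 16: 10-min video-tracked open field (50 cm box, 30×30 cm centre) and vertical pole descent (1.5 cm × 55 cm, head up; T-turn, T-total). n=8, mean ± SD.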

Data set [5] concerns MPTP-induced PD model. Nature of the data set: Oxidative stress assay in the striatum. It is filed as in vivo, C57BL/6J mice. Particulars: vs MPTP cohort. The essentials: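 The MPTP mouse model used male C57BL/6J mice given 30 mg/kg/day i.p. for 5 days, with daily i.v. test compound at 13 mg/kg. After day-16 behaviour and perfusion, striatum was homogenised in 1% triton (1 g/9 mL) and spun at 15294 g, 4°C, 10 min. SOD, GSH-PX and MDA in the supernatant were measured with commercial kits per the manufacturer.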

Setting [6] is: open-field test, day 16, vs MPTP-treated mice.
[7] abbreviates: pole test, day 16, vs MPTP-treated cohort.

As to Echinacoside [Free ECH], the “neuroprotection (TH immunohistochemistry)” value with MPTP-induced PD model [1] (compared to the MPTP cohort / other treatments) is given as “did not provide significant neuroprotection”. In the data set on MPTP-induced PD model [2] (MPTP 30 mg/kg i.p. five days), the dopamine levels is 1.27 ± 0.36 ng/mg of wet striatum tissue.

As for `CN1CC=C(c2ccccc2)CC1` [MPTP, 1-methyl-4-phenyl-1,2,3,6-tetrahydropyridine], the “BBB integrity (Evans blue levels in brain tissue)” value in data set [3] is “did not compromise BBB integrity”. For the same molecule, in the data set with MPTP-induced PD model [2] (MPTP 30 mg/kg i.p. five days), the “dopamine levels, reduction compared to the control” value amounted to 2.65 fold and the dopamine levels was 0.95 ± 0.15 ng/mg of wet striatum tissue.

`O=C([O-])c1ccccc1-c1c2ccc(=O)cc-2oc2cc([O-])ccc12.[Na+].[Na+]` [fluorescein sodium]: the apparent permeability coefficient with bEnd.3 monolayer is 6.92 ± 3.92×10^−6 cm/s.

For the molecule `N[C@@H](Cc1ccc(O)c(O)c1)C(=O)O` [L-Dopa, levodopa], in the data set with MPTP-induced PD model [4] (setting [6]), the average speed result is “increased”, the “movement within the central area” value is “significantly improved”, the “percentage of time spent in the center” value is on record as “increased” and the time spent immobile entry was “decreasing”. In addition, the total distance traveled entry with MPTP-induced PD model [4] (setting [6]) is recorded as “increased”. Besides, in the data set with MPTP-induced PD model [4] (setting [7]), the T-total result is “significantly reduced” and the T-turn entry is “significantly reduced”. For the same molecule, in the data set on MPTP-induced PD model [1] (striatum), the “MPTP-induced reduction in TH immunoreactivity in the striatum” value was “effectively counteracted”. Further, the “TH-positive neuron counts in the substantia nigra” value in the data set on MPTP-induced PD model [1] (substantia nigra) was “partially restored”. Further, in the data set with MPTP-induced PD model [5], the GSH-PX levels result was “significantly elevated”, the MDA levels result is reported as “reducing” and the SOD levels result is listed as “significantly elevated”. Besides, in the data set on MPTP-induced PD model [2], the “DOPAC levels, increase compared to the MPTP cohort” value worked out at 1.59 fold and the “HVA levels, increase compared to the MPTP cohort” value is reported as 1.63 fold. Besides, in the data set on MPTP-induced PD model [2] (MPTP 30 mg/kg i.p. five days), the dopamine levels is listed as 1.27 ± 0.09 ng/mg of wet striatum tissue.
